Measured values as given in ChEMBL document CHEMBL1152863, “Synthesis, HIV-RT inhibitory activity and SAR of 1-benzyl-1H-1,2,3-triazole derivatives of carbohydrates” (Eur J Med Chem, 2009).

Columns and labels:
[1] = Cytotoxicity against african green monkey Vero cells after 72 hrs by MTT assay; assay type: cell-based; settings: chlorocebus sabaeus
Procedure, shortened: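 Vero cells grown in DMEM with 5% FBS, penicillin/streptomycin, 37 °C, 5% CO2; monolayers of about 10^4 cells exposed to several compound concentrations for 72 h. MTT solution (1 mg/mL) then added to assess viability. CC50 obtained by linear regression of dose-response curves; duplicates, at least three independent experiments.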

[2] = molecular target: Human immunodeficiency virus type 1 reverse transcriptase (Human immunodeficiency virus 1) (UniProt Q72547); test: Inhibition of polymerase activity of HIV1 recombinant reverse transcriptase expressed in Escherichia coli at 50 uM
Procedure, shortened: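 Single-concentration test: compounds at 50 on recombinant HIV-1 RT (66 kDa, E. coli-expressed from pUC12N, Sephadex G-25 fraction) polymerase activity. 50 mM Tris-HCl pH 7.8, 6 mM MgCl2, 1 mM DTT, 50 mM KCl, dTTP with [3H]dTTP, poly(rA)·oligo(dT) template-primer, 1 U enzyme; 30 min at 37 °C; TCA precipitation onto filters, incorporated 3H by scintillation counting.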

[3] = molecular target: Human immunodeficiency virus type 1 reverse transcriptase (Human immunodeficiency virus 1, UniProt Q72547); test: Inhibition of polymerase activity of HIV1 recombinant reverse transcriptase expressed in Escherichia coli
Procedure, shortened: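 Recombinant HIV-1 RT (66 kDa) expressed in E. coli from plasmid pUC12N, partly purified by Sephadex G-25; compounds tested at different concentrations (0.01-50). Reaction: 50 mM Tris-HCl pH 7.8, 6 mM MgCl2, 1 mM DTT, 50 mM KCl, dTTP plus [3H]dTTP, poly(rA)·oligo(dT), 1 U enzyme; 37 °C, 30 min; stopped with ice-cold 5% TCA/pyrophosphate, filter-collected, 3H counted by scintillation.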

| Compound | CC50 at 72 h [1] [µM] | inhibition [2] [%] | IC50 [3] [nM] |
| --- | --- | --- | --- |
| Cc1cn([C@H]2C[C@H](N=[N+]=[N-])[C@@H](CO)O2)c(=O)[nH]c1=O [ZIDOVUDINE] | 126 | – | – |
| Cc1c(C(=O)O[C@H]2[C@H]3OC(C)(C)O[C@H]3O[C@@H]2[C@H]2COC(C)(C)O2)nnn1Cc1ccccc1 | 3530 | 3 | – |
| Cc1c(C(=O)O[C@H]2[C@H](O)[C@H](O)CO[C@]2(O)CO)nnn1Cc1ccccc1 | 649 | 45.6 | – |
| Cc1c(C(=O)OC[C@H]2O[C@H](O)[C@H](O)[C@H]2OCc2ccccc2)nnn1Cc1ccccc1 | 596 | 36.2 | – |
| Cc1c(C(=O)OC[C@H]2O[C@@H]3OC(C)(C)O[C@@H]3[C@H]3OC(C)(C)O[C@H]32)nnn1Cc1ccccc1 | 123 | 28.8 | – |
| Cc1c(C(=O)OC[C@@]2(O)OC[C@@H](O)[C@@H](O)[C@@H]2O)nnn1Cc1ccccc1 | 800 | 35.8 | – |
| Cc1c(C(=O)O[C@H]2[C@@H](O)[C@H](O)O[C@H](CO)[C@H]2O)nnn1Cc1ccccc1 | 1440 | 14 | – |
| Cc1c(C(=O)OC[C@@]23OC[C@H]4OC(C)(C)O[C@H]4[C@@H]2OC(C)(C)O3)nnn1Cc1ccccc1 | 3380 | 47.9 | – |
| Cc1c(C(=O)O[C@H]2[C@@H]3OC(C)(C)O[C@@H]3CO[C@]23COC(C)(C)O3)nnn1Cc1ccccc1 | 2750 | 43.5 | – |
| Cc1c(C(=O)O[C@@H]2[C@H]3OC(C)(C)O[C@H]3O[C@@H]2[C@H]2COC(C)(C)O2)nnn1Cc1ccccc1 | 208 | 64.7 | 5000 |
| CO[C@@H]1O[C@H](COC(=O)c2nnn(Cc3ccccc3)c2C)[C@H]2OC(C)(C)O[C@@H]12 | 837 | 63.6 | 2200 |
| Cc1c(C(=O)OC[C@H]2O[C@H](O)[C@H](O)[C@@H](O)[C@H]2O)nnn1Cc1ccccc1 | 25600 | 45.6 | – |
| Cc1c(C(=O)O[C@H]2[C@H](O)[C@@H](CO)OC(O)[C@@H]2O)nnn1Cc1ccccc1 (some centres not stated) | 1800 | 35.9 | – |
| Cc1c(C(=O)OC[C@H]2O[C@@H]3OC(C)(C)O[C@@H]3[C@H]2OCc2ccccc2)nnn1Cc1ccccc1 | 724 | 65.4 | 1980 |
| Cc1c(C(=O)OC[C@H]2O[C@@H](O)[C@H](O)[C@@H]2O)nnn1Cc1ccccc1 | 1170 | 33.2 | – |
